The record followed here is ChEMBL document CHEMBL4004844, “Structure-based design, synthesis and antitumoral evaluation of enulosides” (Eur J Med Chem, 2017).

Series [1] has as its system NCI-H292. Nature of the series: Growth inhibition of human NCI-H292 cells after 72 hrs by MTT assay. The format is functional, cell-based. To be noted: NCI-H292, 72 h. An outline of the steps: (§1)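 Cells kept in RPMI 1640 or DMEM with 10% FBS, 2 mM glutamine, penicillin/streptomycin, at 37 °C and 5% CO2. Seeded at 10⁵ cells/mL (adherent NCI-H292, MCF-7, HEP-2) or 3 × 10⁵ cells/mL (HL-60). Compounds at 0.1–25 in 0.1% DMSO for 72 h, with DMSO controls. MTT read at 595 nm. IC50 with 95% CI from nonlinear regression, two experiments.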
(Tetrazolium assays rely on reduction of a dye to a coloured formazan, in cell work by metabolically active cells.)

For series [2], the system named is MCF7. Nature of the series: Growth inhibition of human MCF7 cells after 72 hrs by MTT assay. Format: functional, cell-based. To be noted: MCF7, 72 h. An outline of the steps:
as §1

In series [3] the test system is HL-60. Nature of the series: Growth inhibition of human HL60 cells after 72 hrs by MTT assay. To be noted: HL-60, 72 h. The format is functional, cell-based.
The subject of series [4] is HEp-2. Nature of the series: Growth inhibition of human Hep2 cells after 72 hrs by MTT assay. The format is functional, cell-based. To be noted: HEp-2, 72 h. Put shortly:
as §1

Series [5] in a line: Solubility in water. The format is physicochemical. To be noted: buffer.
The subject of series [6] is NCI-H292. Nature of the series: Growth inhibition of human NCI-H292 cells at 25 ug/ml after 72 hrs by MTT assay relative to control. Format: functional. To be noted: NCI-H292, 72 h, read-out: GI. Put shortly:
(§2)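 Preliminary single-concentration screen at 25 by MTT reduction. Cells seeded at 10⁵ cells/mL (adherent) or 3 × 10⁵ cells/mL (HL-60), exposed for 72 h in 0.1% DMSO. Percent growth inhibition relative to DMSO-treated controls, from absorbance at 595 nm.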

The test system of series [7] is MCF7. The series is described as follows: Growth inhibition of human MCF7 cells at 25 ug/ml after 72 hrs by MTT assay relative to control. Format: functional. To be noted: MCF7, 72 h, read-out: GI. Put shortly: as §2
In series [8] the test system is HL-60. Nature of the series: Growth inhibition of human HL60 cells at 25 ug/ml after 72 hrs by MTT assay relative to control. Format: functional. To be noted: HL-60, 72 h, read-out: GI. Put shortly:
as §2

In series [9] the test system is HEp-2. The series is described as follows: Growth inhibition of human Hep2 cells at 25 ug/ml after 72 hrs by MTT assay relative to control. To be noted: HEp-2, 72 h, read-out: GI. Format: functional. An outline of the steps:
as §2

Usually IC50 stands for the concentration that inhibits the measured activity by half. The low end stands for higher potency, the high end for lower potency. Turning to `CC(C)O[C@@H]1C=CC(=O)[C@@H](CO)O1`, the IC50 in the series with NCI-H292 [1] turned out to be 24.2 µM; in the series with MCF7 [2] it was 36 µM; in the series with HL-60 [3], 9.7 µM; in the series with HEp-2 [4], 34.9 µM.

On to `CCCO[C@@H]1C=CC(=O)[C@@H](CO)O1`, for which the IC50 with NCI-H292 [1] turned out to be 15.6 µM; with MCF7 [2], 18.3 µM; in the series with HL-60 [3], 10.7 µM; in the series with HEp-2 [4], 13.4 µM.

Turning to `C=CCO[C@@H]1C=CC(=O)[C@@H](CO)O1`, the IC50 in the series with NCI-H292 [1] is 10.3 µM; with MCF7 [2] it was 16.3 µM; in the series on HL-60 [3] it was 4.9 µM; in the series on HEp-2 [4] it was 26.1 µM.

As for `C#CCCO[C@@H]1C=CC(=O)[C@@H](CO)O1`, the IC50 is 12.7 µM in the series with NCI-H292 [1], 2.5 µM with HL-60 [3] and 7.1 µM with HEp-2 [4].

With `O=C1C=C[C@@H](OC2CCCCC2)O[C@@H]1CO`, the IC50 in the series on NCI-H292 [1] was found to be 2.6 µM; with MCF7 [2] it was 11 µM; with HL-60 [3], 13.3 µM; in the series on HEp-2 [4] it was 7.5 µM.

For `COCCOCCOCCO[C@@H]1C=CC(=O)[C@@H](CO)O1`, the IC50 turned out to be 35.5 µM with NCI-H292 [1], 7.9 µM with HL-60 [3] and 32.1 µM with HEp-2 [4]. In addition, the solubility entry in series [5] is reported as “Soluble”.

With `C#CCO[C@@H]1C=CC(=O)[C@@H](CO)O1`, the IC50 in the series with NCI-H292 [1] was found to be 6.6 µM; in the series on MCF7 [2] it was 10.4 µM; in the series on HL-60 [3], 9.3 µM; with HEp-2 [4], 15.4 µM.

Turning to `CCO[C@@H]1C=CC(=O)[C@@H](CO)O1`, the inhibition of growth at 25 µg/mL in the series with NCI-H292 [6] is 100%; with MCF7 [7], 97.2%; in the series on HL-60 [8], 100%; with HEp-2 [9], 100%. For the same compound, the concentration for half-maximal inhibition (IC50) came to 18 µM in the series with NCI-H292 [1], 3.5 µM in the series on HL-60 [3] and 5.8 µM in the series with HEp-2 [4].

As for `O=C1C=C[C@@H](OCc2ccccc2)O[C@@H]1CO`, the IC50 in the series on NCI-H292 [1] turned out to be 3.8 µM; with MCF7 [2], 11.1 µM; with HL-60 [3] it was 27.3 µM; in the series on HEp-2 [4], 8.5 µM.

`CCO[C@@H]1C=C[C@H](OC(C)=O)[C@@H](COC(C)=O)O1`: the inhibition of growth at 25 µg/mL in the series with NCI-H292 [6] came to 2.1%; with MCF7 [7], 5.1%; with HL-60 [8], 12.3%; with HEp-2 [9] it was 9.3%.

`O=C1C=C[C@@H](OC2CCCC2)O[C@@H]1CO`: the IC50 in the series on NCI-H292 [1] turned out to be 19.8 µM; with MCF7 [2], 20.7 µM; in the series with HL-60 [3] it was 4.2 µM; with HEp-2 [4], 8 µM.

Take `CCO[C@@H]1C=C[C@H](O)[C@@H](CO)O1`: the inhibition of growth at 25 µg/mL with NCI-H292 [6] worked out at 17.4%; with MCF7 [7], 20.4%; in the series on HL-60 [8] it was 31.4%; in the series on HEp-2 [9], 12.5%.

Regarding `COc1cccc2c1C(=O)c1c(O)c3c(c(O)c1C2=O)C[C@@](O)(C(=O)CO)C[C@@H]3O[C@H]1C[C@H](N)[C@H](O)[C@H](C)O1` [DOXORUBICIN], the IC50 with NCI-H292 [1] amounted to 0.6 µM; with MCF7 [2], 0.6 µM; with HEp-2 [4] it was 1.3 µM.
